Where a name gives a salt, the structure may show the parent alone.

Experimental findings from ChEMBL document CHEMBL1177862, “Novel effects of glycyrrhetinic acid on the central nervous system tumorigenic progenitor cells: induction of actin disruption and tumor cell-selective toxicity” (Eur J Med Chem, 2010) are described below.

Experiment [1] is described as follows: Antiproliferative activity against mouse r/m HM-SFME-1 cells after 24 hrs by MTT assay. It is filed as functional, cell-based. Summed up: (§1)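 Cells were kept in DME/F-12 with insulin, transferrin and EGF on fibronectin-coated dishes at 37 C in 20% O2/5% CO2. They were seeded at 1 x 10^4 cells/well and dosed at half confluency for 24 h. Cell number was read by MTT. Runs were in triplicate, repeated at least three times, as mean SD. IC50 was derived from concentration-response data.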

Experiment [2] in a line: Antiproliferative activity against mouse SFME cells after 24 hrs by MTT assay. The format is cell-based. In short, it runs like this: as §1
Experiment [3] in a line: Induction of F-actin disruption in mouse SFME cells assessed as F-actin extension at IC50 after 8 hrs by confocal laser scanning microscopy. It is filed as functional, cell-based. Summed up: (§2)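 After 8 h treatment, cells were fixed in 3.7% formaldehyde/PBS and permeabilized with 0.1% Triton X-100. F-actin was labeled with rhodamine-phalloidin. Slides were mounted in anti-fade medium and imaged by confocal laser scanning or fluorescence microscopy for peripheral F-actin extensions and lamellipodia.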

Experiment [4] in a line: Induction of F-actin disruption in mouse r/m HM-SFME-1 cells assessed as disappearance of F-actin extension at IC50 after 8 hrs by confocal laser scanning microscopy. It is filed as functional, cell-based. In short, it runs like this:
as §2

A short description of experiment [5]: Down regulation of beta-actin protein expression in mouse r/m HM-SFME-1 cells at IC50 after 8 hrs by Western blotting. It is filed as functional, cell-based. In short, it runs like this: (§3)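 They were run on SDS-PAGE, blotted to nitrocellulose and probed with mouse monoclonal anti-beta-actin, then AP-conjugated anti-mouse IgG1. GAPDH was the loading control. Bands were quantified by densitometry. Values are from at least 3 experiments, Student's t-test.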

The nature of experiment [6]: Antiproliferative activity against mouse r/m HM-SFME-1 cells at 10 uM after 24 hrs by MTT assay. It is filed as functional. Summed up:
as §1

The nature of experiment [7]: Down regulation of beta-actin protein expression in mouse SFME cells at IC50 after 8 hrs by Western blotting. The format is functional, cell-based. In short, it runs like this:
as §3

Regarding `COc1cc([C@@H]2c3cc4c(cc3[C@@H](O[C@@H]3O[C@@H]5CO[C@@H](C)O[C@H]5[C@H](O)[C@H]3O)[C@H]3COC(=O)[C@H]23)OCO4)cc(OC)c1O` [ETOPOSIDE], the values for the IC50 in experiment [1] and in experiment [2] were 9 µM and 0.5 µM, respectively.

Regarding `COc1cccc2c1C(=O)c1c(O)c3c(c(O)c1C2=O)C[C@@](O)(C(=O)CO)C[C@@H]3O[C@H]1C[C@H](N)[C@H](O)[C@H](C)O1` [DOXORUBICIN HYDROCHLORIDE], the IC50 in experiment [1] worked out at 64 µM; in experiment [2], 0.8 µM.

For `O=c1[nH]cc(F)c(=O)[nH]1` [FLUOROURACIL], the IC50 in experiment [1] came out at 48.5 µM; in experiment [2], 3.2 µM.

`CC1(C)[C@@H](O)CC[C@]2(C)[C@H]3C(=O)C=C4[C@@H]5C[C@@](C)(C(=O)O)CC[C@]5(C)CC[C@@]4(C)[C@]3(C)CC[C@@H]12` [ENOXOLONE]: the IC50 entry in experiment [3] was “Not Active”; in experiment [4], “Active”; in experiment [1], 7.3 µM; in experiment [5], “Active”; in experiment [7] it was “Not Active”; in experiment [2] it was 18 µM. The inhibition at 10 µM in experiment [6] is more than 80%.

As for `Nc1ccn([C@@H]2O[C@H](CO)[C@@H](O)[C@@H]2O)c(=O)n1` [CYTARABINE], the IC50 stood at 33.3 µM in experiment [1] and 0.8 µM in experiment [2].
